Experimental data from ChEMBL document CHEMBL2390936, “Phosphonic analogues of glutamic acid as irreversible inhibitors of Staphylococcus aureus endoproteinase GluC: an efficient synthesis and inhibition of the human IgG degradation” (Bioorg Med Chem Lett, 2013).
Calls of active or inactive are those of the source. The rule behind the calls is not given here.

Columns and labels:
Glutamyl endopeptidase = Glutamyl endopeptidase (Staphylococcus aureus, UniProt P0C1U8); assay: Inhibition of Staphylococcus aureus endoproteinase GluC using Ac-Phe-Leu-Glu-ACC as substrate after 30 mins
How it was run: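 V8 protease (75 nM, commercial) in 0.1 M Tris–HCl, 0.05% Tween 20, pH 7.8, 37 °C. Fluorogenic substrate Ac-Phe-Leu-Glu-ACC (Ex 355/Em 460 nm). Enzyme added to substrate plus inhibitor, with [E]0 below [I]0. Observed inhibition rate constants taken from progress curves, giving k2/Ki and Ki.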

[1] = target: T1, Serine protease SplB (Staphylococcus aureus) (UniProt Q53781); assay: Inhibition of Staphylococcus aureus SplB protease using Ac-Trp-Glu-Leu-Gln-ACC as substrate at 200 uM after 30 mins
T1 sequence (whole entry): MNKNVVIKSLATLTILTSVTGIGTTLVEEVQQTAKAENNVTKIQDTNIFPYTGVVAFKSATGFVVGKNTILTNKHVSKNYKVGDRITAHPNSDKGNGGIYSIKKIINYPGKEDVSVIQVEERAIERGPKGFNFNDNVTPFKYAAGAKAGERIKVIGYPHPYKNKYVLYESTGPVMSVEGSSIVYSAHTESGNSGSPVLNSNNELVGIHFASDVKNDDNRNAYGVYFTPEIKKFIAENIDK
How it was run: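 SplB protease (100 nM, recombinant, expressed and purified in-house) in 0.1 M Tris–HCl, 0.01% Triton X-100, pH 7.6, 37 °C. Fluorogenic substrate Ac-Trp-Glu-Leu-Gln-ACC (Ex 355/Em 460 nm). Enzyme added last to substrate plus inhibitor. Percentage inhibition read after 30 min of kinetic measurement with inhibitor at 200 µM.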

[2] = target: Glutamyl endopeptidase (Staphylococcus aureus) (UniProt P0C1U8); assay: Inhibition of Staphylococcus aureus endoproteinase GluC-mediated human IgG degradation at 100 uM preincubated 1 hr prior to human IgG degradation addition measured after 24 hrs
How it was run: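 V8 protease (final 1 µM) pre-incubated 1 h at 37 °C with inhibitor (final 100 µM). Human IgG (final 160 µg/ml) then added and incubated 24 h at 37 °C. DMSO-only control. Fragments separated by gel and visualised by silver staining.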

Staphylococcus aureus = assay: Antibacterial activity against Staphylococcus aureus ATCC […] after 4 to 24 hrs; assay type: functional, organism-based
[3] = target: Glutamyl endopeptidase (Staphylococcus aureus) (UniProt P0C1U8); assay: Inhibition of Staphylococcus aureus endoproteinase GluC using Ac-Phe-Leu-Glu-ACC as substrate at 200 uM after 30 mins
How it was run: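 V8 protease (75 nM) in 0.1 M Tris–HCl, 0.05% Tween 20, pH 7.8, 37 °C, with fluorogenic Ac-Phe-Leu-Glu-ACC (Ex 355/Em 460 nm). Enzyme added last to substrate plus inhibitor. Percentage inhibition recorded after 30 min of kinetic measurement at 200 µM inhibitor.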

Sequence of Glutamyl endopeptidase (Staphylococcus aureus) (P0C1U8 whole entry, the tested form may be a part): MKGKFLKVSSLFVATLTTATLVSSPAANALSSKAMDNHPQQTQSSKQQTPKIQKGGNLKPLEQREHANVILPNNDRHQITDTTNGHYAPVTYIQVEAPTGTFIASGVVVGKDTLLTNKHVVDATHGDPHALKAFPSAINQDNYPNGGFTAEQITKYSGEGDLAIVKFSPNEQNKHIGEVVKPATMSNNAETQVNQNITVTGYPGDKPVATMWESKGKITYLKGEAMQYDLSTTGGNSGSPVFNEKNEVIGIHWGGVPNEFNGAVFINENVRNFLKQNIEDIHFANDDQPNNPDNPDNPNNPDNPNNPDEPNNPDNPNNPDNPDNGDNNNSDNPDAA
Sequence of Glutamyl endopeptidase (P0C1U8 whole entry): as the sequence (P0C1U8 whole entry, the tested form may be a part) above

Molecule | Ki (Glutamyl endopeptidase) [µM] | inhibition [1] [%] | inhibition [3] [%] | also measured
CC(C)C[C@H](NC(=O)OC(C)(C)C)C(=O)NC(CCC(=O)O)P(=O)(Oc1ccccc1)Oc1ccccc1 (mixture of isomers) | 7.8 | 0 | – | –
CC(C)[C@H](NC(=O)OC(C)(C)C)C(=O)NC(CCC(=O)O)P(=O)(Oc1ccccc1)Oc1ccccc1 (mixture of isomers) | 23.3 | 0 | – | –
CC(C)C[C@H](NC(=O)[C@H](Cc1ccccc1)NC(=O)OC(C)(C)C)C(=O)NC(CCC(=O)O)P(=O)(Oc1ccccc1)Oc1ccccc1 (mixture of isomers) | 6.2 | 0 | – | inhibition [2]: Active; inhibition (Staphylococcus aureus): inactive
CC(C)C[C@H](NC(=O)[C@H](CCC(=O)O)NC(=O)OC(C)(C)C)C(=O)NC(CCC(=O)O)P(=O)(Oc1ccccc1)Oc1ccccc1 (mixture of isomers) | 9.5 | 0 | – | –
C[C@H](NC(=O)[C@H](Cc1ccccc1)NC(=O)OC(C)(C)C)C(=O)NC(CCC(=O)O)P(=O)(Oc1ccccc1)Oc1ccccc1 (mixture of isomers) | 9.4 | 0 | – | –
C[C@H](NC(=O)[C@H](CCC(=O)O)NC(=O)OC(C)(C)C)C(=O)NC(CCC(=O)O)P(=O)(Oc1ccccc1)Oc1ccccc1 (mixture of isomers) | 12.9 | 0 | – | –
CC(C)[C@H](NC(=O)[C@H](Cc1ccccc1)NC(=O)OC(C)(C)C)C(=O)NC(CCC(=O)O)P(=O)(Oc1ccccc1)Oc1ccccc1 (mixture of isomers) | 8.15 | 0 | – | –
CC(C)[C@H](NC(=O)[C@H](CCC(=O)O)NC(=O)OC(C)(C)C)C(=O)NC(CCC(=O)O)P(=O)(Oc1ccccc1)Oc1ccccc1 (mixture of isomers) | 9.95 | 0 | – | –
CC(C)C[C@H](NC(=O)[C@H](CC(=O)O)NC(=O)OC(C)(C)C)C(=O)NC(CCC(=O)O)P(=O)(Oc1ccccc1)Oc1ccccc1 (mixture of isomers) | – | 0 | 41 | –
CC(C)C[C@H](NC(=O)[C@H](CCC(=O)O)NC(=O)OC(C)(C)C)C(=O)NC(CCC(N)=O)P(=O)(Oc1ccccc1)Oc1ccccc1 (mixture of isomers) | – | – | 0 | –
CC(C)[C@H](NC(=O)[C@H](CC(=O)O)NC(=O)OC(C)(C)C)C(=O)NC(CCC(=O)O)P(=O)(Oc1ccccc1)Oc1ccccc1 (mixture of isomers) | – | 0 | 50 | –
C[C@H](NC(=O)OC(C)(C)C)C(=O)NC(CCC(=O)O)P(=O)(Oc1ccccc1)Oc1ccccc1 (mixture of isomers) | – | 0 | 39 | –
C[C@H](NC(=O)[C@H](CC(=O)O)NC(=O)OC(C)(C)C)C(=O)NC(CCC(=O)O)P(=O)(Oc1ccccc1)Oc1ccccc1 (mixture of isomers) | – | 0 | 26 | –
O=C(O)CCC(NC(=O)OCc1ccccc1)P(=O)(Oc1ccccc1)Oc1ccccc1 (racemic) | 8.1 | 0 | – | –
CC(=O)NC(CCC(=O)O)P(=O)(Oc1ccccc1)Oc1ccccc1 (racemic) | 11.1 | 0 | – | –
GENTAMICIN | – | – | – | MIC (Staphylococcus aureus): 2 µg/mL
